Data as given in ChEMBL document CHEMBL4680231, “A glutathione-responsive photosensitizer with fluorescence resonance energy transfer characteristics for imaging-guided targeting photodynamic therapy” (Eur J Med Chem, 2020).
Active and inactive are the calls of the source. The rule behind the calls is not given here.

Experiments:
HeLa [1] = test: Cytotoxicity against human HeLa cells assessed as reduction cell viability preincubated for 24 hrs in dark condition followed by irradiated with 20 mW cm^-2 light by MTT assay; assay type: functional, cell-based
Procedure, shortened: (§1)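 MTT assay. About 6000 cells per well were seeded and left overnight at 37 °C, 5% CO2. Compound was added at a range of concentrations in DMEM (1% DMSO, 0.05% Tween 80) for 24 h in the dark, then the medium was replaced. Irradiated wells received a 670 nm LED at 20 mW·cm⁻² for 2 min (2.4 J·cm⁻²); dark wells were not irradiated. Cells were incubated overnight, then MTT for 4 h, DMSO added, OD read at 490 nm. Three independent experiments, each in sextuplicate. IC50 is the concentration killing 50% of cells.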

[2] = Prodrug activation in human A549 cells assessed as increase in fluorescence at 10 uM after 8 hrs by confocal laser scanning microscopic method; assay type: cell-based; details: a549, 8 h
Procedure, shortened: (§2)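 Cells (10^5 per confocal dish) were seeded in DMEM overnight at 37 °C, 5% CO2. They were pretreated with 5 mM GSH in DMEM, or medium alone, for 2 h, then washed. Compound at 10 μM was added for 8 h. Intracellular fluorescence was read by confocal microscopy (excitation 633 nm) or by flow cytometry under the same conditions.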

[3] = Prodrug activation in human A549 cells assessed as increase in fluorescence at 10 uM after 8 hrs in presence of GSH by confocal laser scanning microscopic method; assay type: cell-based; details: a549, 8 h; procedure, shortened: as §2
[4] = Prodrug activation in mouse H22 cells assessed as increase in fluorescence at 10 uM after 8 hrs in presence of GSH by confocal laser scanning microscopic method; assay type: cell-based; details: h22, 8 h; procedure, shortened: as §2
[5] = Prodrug activation in HELF cells assessed as increase in fluorescence at 10 uM after 8 hrs in presence of GSH by confocal laser scanning microscopic method; assay type: cell-based; details: human, primary lung fibroblast; procedure, shortened: as §2
[6] = Prodrug activation in human HeLa cells assessed as increase in fluorescence at 10 uM after 8 hrs by flow cytometric analysis; assay type: cell-based; procedure, shortened: as §2
[7] = Prodrug activation in human A549 cells assessed as increase in fluorescence at 10 uM after 8 hrs by flow cytometric analysis; assay type: cell-based; details: a549, 8 h; procedure, shortened: as §2
[8] = Prodrug activation in HELF cells assessed as increase in fluorescence at 10 uM after 8 hrs by flow cytometric analysis; assay type: cell-based; details: human, primary lung fibroblast; procedure, shortened: as §2
[9] = Prodrug activation in human A549 cells assessed as increase in fluorescence at 10 uM after 8 hrs in presence of GSH by flow cytometric analysis; assay type: cell-based; details: a549, 8 h; procedure, shortened: as §2
[10] = Prodrug activation in HELF cells assessed as increase in fluorescence at 10 uM after 8 hrs in presence of GSH by flow cytometric analysis; assay type: cell-based; details: human, primary lung fibroblast; procedure, shortened: as §2
A549 [11] = test: Induction of ROS generation in human A549 cells at 10 uM incubated for 12 hrs irradiated with 20 mW cm^-2 light in presence of GSH by DCFH-DA staining based confocal laser scanning microscopic method; assay type: functional, cell-based
Procedure, shortened: (§3)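 Cells were seeded in confocal dishes overnight. Pretreatment was GSH 5 mM in DMEM for 2 h, or vitamin C 100 μM for 1 h, before compound at 10 μM for 12 h. DCFH-DA was added for 1 h, then 5 PBS washes and transfer to serum-free, phenol red-free DMEM. Cells were irradiated at 670 nm, 20 mW·cm⁻², for 3 min. Confocal imaging used λex 488 nm for DCF and 633 nm for the photosensitizer.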

HeLa [12] = test: Induction of ROS generation in human HeLa cells at 10 uM incubated for 12 hrs irradiated with 20 mW cm^-2 light in presence of GSH by DCFH-DA staining based confocal laser scanning microscopic method; assay type: functional, cell-based; procedure, shortened: as §3
H22 [13] = test: Induction of ROS generation in mouse H22 cells at 10 uM incubated for 12 hrs irradiated with 20 mW cm^-2 light in presence of GSH by DCFH-DA staining based confocal laser scanning microscopic method; assay type: functional, cell-based; procedure, shortened: as §3
A549 [14] = test: Induction of ROS generation in human A549 cells at 10 uM incubated for 12 hrs irradiated with 20 mW cm^-2 light in presence of vitamin C by DCFH-DA staining based confocal laser scanning microscopic method; assay type: functional, cell-based; procedure, shortened: as §3
Primary lung fibroblast = test: Induction of ROS generation in human HELF cells at 10 uM incubated for 12 hrs irradiated with 20 mW cm^-2 light in presence of vitamin C by DCFH-DA staining based confocal laser scanning microscopic method; assay type: functional, cell-based; procedure, shortened: as §3
A549 [15] = test: Cytotoxicity against human A549 cells assessed as reduction cell viability up to 10 uM after 24 hrs in dark condition by MTT assay; assay type: cell-based; details: a549, 24 h; procedure, shortened: as §1
HeLa [16] = test: Cytotoxicity against human HeLa cells assessed as reduction cell viability up to 10 uM after 24 hrs in dark condition by MTT assay; assay type: cell-based; procedure, shortened: as §1
H22 [17] = test: Cytotoxicity against mouse H22 cells assessed as reduction cell viability up to 10 uM after 24 hrs in dark condition by MTT assay; assay type: cell-based; details: h22, 24 h; procedure, shortened: as §1
[18] = Cytotoxicity against human HELF cells assessed as reduction cell viability up to 10 uM after 24 hrs in dark condition by MTT assay; assay type: cell-based; details: primary lung fibroblast; procedure, shortened: as §1
A549 [19] = test: Cytotoxicity against human A549 cells assessed as reduction cell viability preincubated for 24 hrs in dark condition followed by irradiated with 20 mW cm^-2 light by MTT assay; assay type: functional, cell-based; procedure, shortened: as §1
[20] = Drug uptake in tumour of Kunming mouse implanted with H22 cells at 2 mg/kg, iv and measured up to 24 hrs by FMT assay; assay type: ADME, organism-based, Neoplasm; details: in vivo
Procedure, shortened: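 Mice carried subcutaneous back tumours from H22 cells (10^7 cells/mL, 100 μL), used at about 50 mm³. They received a single tail-vein injection of 2 mg/kg (200 μL), with saline as control, 3 mice per group. Whole-body fluorescence molecular tomography was taken at 0, 2, 6, 12 and 24 h. At 24 h, tumour, heart, liver, spleen, lung and kidney were imaged ex vivo.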

H22 [21] = test: Photodynamic antitumor activity against mouse H22 cells implanted in Kunming mouse assessed as reduction in tumour volume at 2 mg/kg, iv administered at […] post-implantation followed by irradiated with 100 mW/cm2 […] and measured up to 15 days; assay type: functional, organism-based; details: time 15.0 day
Procedure, shortened: (§4)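 Mice carried subcutaneous H22 tumours of about 50 mm³ and were randomised into 5 groups of 5. They received saline or compound at 2 mg/kg (100 μL) i.v. on days 1, 4 and 7. Light groups were irradiated at 670 nm, 100 mW/cm², 12 h after each dose. Tumour volume and body weight were recorded daily for 15 days. Tumours were then excised and weighed, fixed in 4% paraformaldehyde, paraffin-embedded and H&E stained. Apoptotic and necrotic areas were scored microscopically.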

H22 [22] = test: Photodynamic antitumor activity against mouse H22 cells implanted in Kunming mouse assessed as reduction in tumour weight at 2 mg/kg, iv administered at […] post-implantation followed by irradiated with 100 mW/cm2 […] and measured up to 15 days; assay type: functional, organism-based; details: time 15.0 day; procedure, shortened: as §4
H22 [23] = test: Photodynamic antitumor activity against mouse H22 cells implanted in Kunming mouse assessed as reduction in tumour size at 2 mg/kg, iv administered at […] post-implantation followed by irradiated with 100 mW/cm2 […] and measured up to 15 days; assay type: functional, organism-based; details: time 15.0 day; procedure, shortened: as §4
[24] = Photoactivity of compound in PBS with 0.05% Tween 80 assessed as singlet oxygen generation at 10 uM irradiated with 20 mW cm^-2 light in presence on GSH by DMA based fluorescence assay

| Drug metabolism [2] | Drug metabolism [3] | Drug metabolism [4] | Drug metabolism [5] | Drug metabolism [6] | Drug metabolism [7] | Drug metabolism [8] | Drug metabolism [9] | Drug metabolism [10] | Drug uptake [20] | Compound | Activity (A549 [11]) | Activity (HeLa [12]) | Activity (H22 [13]) | Activity (A549 [14]) | Activity (Primary lung fibroblast) | Activity (A549 [15]) | Activity (HeLa [16]) | Activity (H22 [17]) | Activity [18] | Activity (H22 [21]) | further results |
| --- | --- | --- | --- | --- | --- | --- | --- | --- | --- | --- | --- | --- | --- | --- | --- | --- | --- | --- | --- | --- | --- |
| Metabolite_Notdetected | Metabolite_Notdetected | Metabolite_Notdetected | Metabolite_Notdetected | Metabolite_Notdetected | Metabolite_Notdetected | Metabolite_Notdetected | Metabolite_Notdetected | Metabolite_Notdetected | Active | COCCOCCOCCOc1ccc(/C=C/C2=[N+]3C(=C(c4ccc(OCc5cn(CCCCCCn6cc(COc7ccc(C8=C9C(C)=CC(/C=C/c%10ccc(N(C)C)cc%10)=[N+]9[B-](F)(F)n9c(/C=C/c%10ccc(N(C)C)cc%10)cc(C)c98)cc7)nn6)nn5)cc4)c4c(C)c(I)c(/C=C/c5ccc(OCCOCCOCCOC)cc5)n4[B-]3(F)F)C(C)=C2I)cc1 | inactive | inactive | inactive | inactive | inactive | Non-Toxic | Non-Toxic | Non-Toxic | Non-Toxic | Active | Activity (HeLa [1]): inactive; Activity (A549 [19]): inactive; Activity (H22 [22]): Active; Activity (H22 [23]): Active; Drug metabolism [24]: Metabolite not detected |
| Metabolite_Detected | Metabolite_Detected | Metabolite_Detected | Metabolite_Detected | Metabolite_Detected | Metabolite_Detected | Metabolite_Notdetected | Metabolite_Detected | Metabolite_Detected | Active | COCCOCCOCCOc1ccc(/C=C/C2=[N+]3C(=C(c4ccc(OCc5cn(CCSSCCn6cc(COc7ccc(C8=C9C(C)=CC(/C=C/c%10ccc(N(C)C)cc%10)=[N+]9[B-](F)(F)n9c(/C=C/c%10ccc(N(C)C)cc%10)cc(C)c98)cc7)nn6)nn5)cc4)c4c(C)c(I)c(/C=C/c5ccc(OCCOCCOCCOC)cc5)n4[B-]3(F)F)C(C)=C2I)cc1 | Active | Active | Active | inactive | inactive | Non-Toxic | Non-Toxic | Non-Toxic | Non-Toxic | Active | IC50 (HeLa [1]; light or radiation study): 670 nM; IC50 (A549 [19]; A549, light or radiation study): 440 nM; Activity (H22 [22]): Active; Activity (H22 [23]): Active; Drug metabolism [24]: Metabolite detected |
